In ChEMBL document CHEMBL5034012, “Procainamide-SAHA Fused Inhibitors of hHDAC6 Tackle Multidrug-Resistant Malaria Parasites” (J Med Chem, 2021):
Calls of active or inactive are those of the source. The calls are words filed in the database; no cut-off is given here.

How the values were obtained:
Plasmodium falciparum [1] = experiment: Antiplasmodial activity against Cambodian multidrug-resistant Plasmodium falciparum isolate incubated for 96 hrs measured by SYBR Green 1 assay; assay type: functional, organism-based
In short: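 Cambodian isolates chosen by multidrug-resistance pattern, 10 per resistance type. Ring-synchronized cultures at 2% hematocrit and 1% starting parasitemia; 11-point 2-step dilutions from 500nM; 96h incubation, then SYBR-green I read-out. Mefloquine and monodesethylamodiaquine served as positive controls. Triplicate wells, one biological replicate per isolate.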

Plasmodium falciparum [2] = experiment: Antiplasmodial activity against asynchronous asexual culture of Plasmodium falciparum NF54 assessed as parasite growth inhibition; assay type: functional, organism-based
In short: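 Asynchronous asexual NF54 cultures exposed to 7-point, 2-step serial dilutions starting at 500nM. DHA served as positive control, DMSO as negative. IC50 interpolated from three independent experiments run in triplicate.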

HepG2 = experiment: cells; assay type: functional, cell-based; details: Homo sapiens, HepG2, 72 h
HL-60 [3] = experiment: cells; assay type: functional, cell-based; details: Homo sapiens, HL-60, 72 h
Plasmodium falciparum [4] = experiment: Antiplasmodial activity against Plasmodium falciparum stage IIb-III gametocytes assessed as abnormal morphology by measuring rounded/swollen at highest concentration measured after 72 hrs using Geimsa staining based assay; assay type: functional
In short: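 Day-4 stage IIb-III gametocytes (asexuals removed by N-acetyl glucosamine), about 1% gametocytemia at 2% hematocrit, treated 72h at 10, 5, 1 or 0.5 µM against 0.1% DMSO. Then washed and recultured with daily medium changes. Morphology and parasitemia scored daily on Giemsa-stained thin smears.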

Plasmodium falciparum [5] = experiment: Antiplasmodial activity against Plasmodium falciparum NF54 late stage IV-V gametocytes assessed as reduction in number of exflagellation centers in at 1 uM treated for 72 hrs; assay type: functional, organism-based
In short: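 Synchronous gametocytes induced; asexual forms removed with N-acetyl glucosamine for 5 days. Day-9 stage IV-V gametocytes, about 1% gametocytemia at 2% hematocrit, treated 72h at 10, 5, 1 or 0.5 µM against 0.1% DMSO. Then washed and recultured with daily medium changes. […], pelleted cells mixed 1:1 with human serum. Exflagellation centers counted over ≥10 fields at 40× within one hour. Two independent experiments; one-way ANOVA.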

Plasmodium falciparum [6] = experiment: Antiplasmodial activity against synchronized ring stage Plasmodium falciparum 3D7 assessed as parasite reduction rate in lag phase by measuring time required to achieve maximum speed of action at 10 times IC50 concentration; assay type: functional
In short: (§1)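 3D7 culture of mostly rings exposed to drug for 6, 24, 48, 72 or 96h. Then washed, serially diluted 1/3 in fresh RBC and grown 3 weeks. Growth read by SYBR-green I. Number of wells with growth used to back-calculate viable parasites at each time point and derive growth parameters. One experiment, run in duplicate.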

Plasmodium falciparum [7] = experiment: Antiplasmodial activity against synchronized ring stage Plasmodium falciparum 3D7 assessed as parasite reduction over one cycle upto 48 hrs at 10 times IC50 concentration; assay type: functional; details: time hrs <=48; in short: as §1
Plasmodium falciparum [8] = experiment: Antiplasmodial activity against Plasmodium falciparum 3D7 assessed as time to kill initial parasite load at 10 times IC50 concentration; assay type: functional
In short: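 Parasite reduction rate assay on 3D7 cultures containing mostly rings, with DHA and pyrimethamine as references. Exposure windows of 6, 24, 48, 72 and 96h; cells then washed, serially diluted 1/3 in fresh RBC and grown 3 weeks before SYBR-green I read-out. Number of wells with growth gives viable parasites per time point, per Sanz et al. One experiment in duplicate.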

Histone deacetylase = experiment: Inhibition of human HDAC using human HeLa cell nuclear extract measured after 60 mins by fluorescence assay; assay type: tissue-based
[9] = target: Histone deacetylase (Homo sapiens) (UniProt Q13547+O15379+Q9UBN7+Q92769+Q9UQL6+Q8WUI4+Q9BY41+Q96DB2+P56524+Q9UKV0+Q969S8); experiment: Inhibition of human HDAC using human HeLa cell nuclear extract 1 uM by fluorescence assay
In short: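 HeLa nuclear extract (3x10⁻³mg) incubated with compound and 43 µM Tosyl-Gly-Pro-Lys(Ac)-AMC. Buffer: 25mM Tris-HCl pH 8, 140mM NaCl, 3mM KCl, 1mM MgCl₂. Run 45 min at 37°C, then trypsin (1mg/mL) 15min at RT, then ethanol. AMC fluorescence read at ex 380/em 460nm. Background subtracted; data normalized to DMSO. Duplicates in ≥2 independent experiments.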

HL-60 [10] = experiment: Cytotoxicity against human HL-60 cells assessed as inhibition of cell proliferation at 10 uM measured after 72 hrs by ATPlite assay; assay type: functional
In short: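 Cells exposed to compound for 72h; viability read by ATPlite. DMSO control. Technical triplicates, at least two biological replicates. IC50 interpolated from the curves.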

| SMILES | IC50 (Plasmodium falciparum [2]) | IC50 (HepG2) | IC50 (HL-60 [3]) | IC50 (Histone deacetylase) | also measured |
| --- | --- | --- | --- | --- | --- |
| CCNCc1cc(Nc2ccnc3cc(Cl)ccc23)ccc1O [DESETHYL AMODIAQUINE] | – | – | – | – | IC50 (Plasmodium falciparum [1]): 89 nM |
| CC(C)(C)OC(=O)N1CCC(NC(=O)c2ccc(NC(=O)CCCCCCC(=O)NO)cc2)CC1 | 467 nM | 150000 nM | 2500 nM | – | – |
| O=C(CCCCCCC(=O)Nc1ccccc1)NO [VORINOSTAT] | – | – | – | – | Activity (Plasmodium falciparum [4]): <=90%; Activity (Plasmodium falciparum [5]): inactive |
| CCC(CC)CCNC(=O)c1ccc(NC(=O)CCCCCCC(=O)NO)cc1 | > 500 nM | > 100000 nM | > 10000 nM | – | – |
| CCc1nc(N)nc(N)c1-c1ccc(Cl)cc1 [PYRIMETHAMINE] | – | – | – | – | Time (Plasmodium falciparum [6]): 24 h; log(activity) (Plasmodium falciparum [7]): 3.57; LT99.9 (Plasmodium falciparum [8]): 44.1 h |
| C[C@H]1[C@@H](O)O[C@@H]2O[C@@]3(C)CC[C@H]4[C@H](C)CC[C@@H]1[C@@]24OO3 [ARTENIMOL] | 3 nM | – | – | – | Time (Plasmodium falciparum [6]): 0 h; log(activity) (Plasmodium falciparum [7]): 5.12; LT99.9 (Plasmodium falciparum [8]): 21.2 h |
| CCN(CC)c1ccc(NC(=O)CCCCCCC(=O)NO)cc1 | 239 nM | 2400 nM | 2700 nM | 210 nM | – |
| CCN(CC)CCNC(=O)c1ccc(NC(=O)CCCCC(=O)NO)cc1 | 410 nM | – | – | – | inhibition [9]: 60% |
| CCN(CC)CCCNC(=O)c1ccc(NC(=O)CCCCCCC(=O)NO)cc1 | 64 nM | 8200 nM | 34000 nM | 160 nM | – |
| O=C(CCCCCCC(=O)Nc1ccc(C(=O)NCCN2CCOCC2)cc1)NO | 341 nM | 26000 nM | – | 230 nM | inhibition at 10 µM (HL-60 [10]): 40% |
